Where only a bound is given, the exact number is not on record here.

This is an account of results in ChEMBL document CHEMBL4811218, “Discovery and optimization of withangulatin A derivatives as novel glutaminase 1 inhibitors for the treatment of triple-negative breast cancer” (Eur J Med Chem, 2021).

For assay [1], the target named is T1, Glutaminase kidney isoform, mitochondrial (Homo sapiens) (UniProt O94925).
T1 sequence (whole entry): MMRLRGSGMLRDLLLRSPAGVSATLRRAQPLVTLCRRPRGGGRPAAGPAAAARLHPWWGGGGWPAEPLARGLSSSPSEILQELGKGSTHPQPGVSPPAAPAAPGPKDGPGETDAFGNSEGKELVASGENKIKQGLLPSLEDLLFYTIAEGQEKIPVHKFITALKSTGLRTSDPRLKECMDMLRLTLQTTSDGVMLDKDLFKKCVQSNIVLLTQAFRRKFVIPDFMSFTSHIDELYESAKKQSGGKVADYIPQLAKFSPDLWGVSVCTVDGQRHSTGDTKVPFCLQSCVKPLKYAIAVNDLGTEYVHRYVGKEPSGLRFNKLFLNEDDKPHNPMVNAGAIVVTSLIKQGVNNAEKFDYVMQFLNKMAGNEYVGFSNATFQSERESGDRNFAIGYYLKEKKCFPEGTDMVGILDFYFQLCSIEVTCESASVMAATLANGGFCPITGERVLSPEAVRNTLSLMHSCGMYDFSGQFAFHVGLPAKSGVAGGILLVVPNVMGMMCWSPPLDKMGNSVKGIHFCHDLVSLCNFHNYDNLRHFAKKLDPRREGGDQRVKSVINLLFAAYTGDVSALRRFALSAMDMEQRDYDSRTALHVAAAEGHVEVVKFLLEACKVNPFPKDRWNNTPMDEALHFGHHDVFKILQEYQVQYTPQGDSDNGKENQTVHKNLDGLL
Description: Inhibition of human GLS1 at 10 uM relative to control. Put shortly: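 Human GLS1 hydrolase activity measured with a commercial GLS1 inhibitor screening kit, following the manufacturer's protocol. Single-point screening was run at 10 μM.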

Assay [2] concerns MDA-MB-231. The experiment in a line: Antiproliferative activity against human MDA-MB-231 cells after 24 hrs by MTT assay. The class given is functional, cell-based. To be noted: MDA-MB-231, 24 h.
Assay [3] relates to MDA-MB-231. Description: Antiproliferative activity against human MDA-MB-231 cells after 24 hrs by MTT assay relative to control. The class given is functional. Put shortly: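 MDA-MB-231 cells kept in DMEM with 10% FBS at 37°C, 5% CO2. Seeded at 5×10^3 cells/well and left 24 h, then exposed to compounds at 0.078-10 µM for 24 h. 0.1% DMSO served as the vehicle control. MTT added for 4 h, formazan dissolved in DMSO, absorbance read at 570 nm. IC50 derived. Each run in triplicate, repeated at least three times.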

The compound `CC(=O)O[C@H]1C=C([C@H](C)[C@H]2CC(C)=C(C)C(=O)O2)[C@@]2(C)CC[C@H]3[C@@H](C[C@H]4O[C@]45[C@@H](OC(=O)CCC(=O)O)C=CC(=O)[C@]35C)[C@@]12O` showed an inhibition in assay [1] below 50%. Also, the IC50 in the assay with MDA-MB-231 [2] was above 50000 nM.
As to `CC(=O)O[C@H]1C=C([C@H](C)[C@H]2CC(C)=C(C)C(=O)O2)[C@@]2(C)CC[C@H]3[C@@H](C[C@H]4O[C@]45[C@@H](OC(=O)/C=C/C(=O)Nc4ccc(N(C)C)cc4)C=CC(=O)[C@]35C)[C@@]12O`, the inhibition in assay [1] was below 50%. In addition, the “inhibition (INH)” value in the assay on MDA-MB-231 [3] is 72.1%. In addition, in the assay with MDA-MB-231 [2], half-maximal inhibition (IC50) was put at 1560 nM.
The matching figures for `CC(=O)O[C@H]1C=C([C@H](C)[C@H]2CC(C)=C(C)C(=O)O2)[C@@]2(C)CC[C@H]3[C@@H](C[C@H]4O[C@]45[C@@H](OC(=O)CCCC(=O)Nc4nccs4)C=CC(=O)[C@]35C)[C@@]12O`: below 50%, 84.8% and 1000 nM.
For `CC(=O)O[C@H]1C=C([C@H](C)[C@H]2CC(C)=C(C)C(=O)O2)[C@@]2(C)CC[C@H]3[C@@H](C[C@H]4O[C@]45[C@@H](OC(=O)/C=C/C(=O)Nc4nc6ccccc6s4)C=CC(=O)[C@]35C)[C@@]12O` the same measures were below 50%, 0% and above 50000 nM.
Consider `CC(=O)O[C@H]1C=C([C@H](C)[C@H]2CC(C)=C(C)C(=O)O2)[C@@]2(C)CC[C@H]3[C@@H](C[C@H]4O[C@]45[C@@H](OC(=O)CCCC(=O)Nc4ccc(N6CCOCC6)c(F)c4)C(Nc4ccc(N6CCOCC6)c(F)c4)CC(=O)[C@]35C)[C@@]12O` (stereo partly specified), for which the inhibition in assay [1] is below 50%. Besides, the “inhibition (INH)” value in the assay on MDA-MB-231 [3] amounted to 0%. This compound also came in with an IC50 with MDA-MB-231 [2] above 50000 nM.
Turning to `O=C(Cc1ccccc1)Nc1nnc(CCSCCc2nnc(NC(=O)Cc3ccccc3)s2)s1`, in the assay on MDA-MB-231 [3], the “inhibition (INH)” value is given as 68.5%. In addition, in the assay on MDA-MB-231 [2], the IC50 stood at 9080 nM.
With `COc1ccc(NC(=O)CCCC(=O)O[C@H]2C=CC(=O)[C@]3(C)[C@H]4CC[C@]5(C)C([C@H](C)[C@H]6CC(C)=C(C)C(=O)O6)=C[C@H](OC(C)=O)[C@]5(O)[C@@H]4C[C@H]4O[C@]243)cc1`, the inhibition in assay [1] is 56.3%. For the same compound, the “inhibition (INH)” value in the assay with MDA-MB-231 [3] is listed as 92.9%. Besides, the IC50 in the assay on MDA-MB-231 [2] was 440 nM.
For `CC(=O)O[C@H]1C=C([C@H](C)[C@H]2CC(C)=C(C)C(=O)O2)[C@@]2(C)CC[C@H]3[C@@H](C[C@H]4O[C@]45[C@@H](OC(=O)CCC(=O)Nc4nc6ccccc6s4)C=CC(=O)[C@]35C)[C@@]12O` the same measures were below 50%, 79.5% and 3500 nM.
For `CC(=O)O[C@H]1C=C([C@H](C)[C@H]2CC(C)=C(C)C(=O)O2)[C@@]2(C)CC[C@H]3[C@@H](C[C@H]4O[C@]45[C@@H](OC(=O)CCC(=O)Nc4ccc(F)cc4)C=CC(=O)[C@]35C)[C@@]12O` the same measures were below 50%, 80.4% and 1870 nM.
The matching figures for `CC(=O)O[C@H]1C=C([C@H](C)[C@H]2CC(C)=C(C)C(=O)O2)[C@@]2(C)CC[C@H]3[C@@H](C[C@H]4O[C@]45[C@@H](OC(=O)CCC(=O)Nc4ccc(N6CCOCC6)c(F)c4)C=CC(=O)[C@]35C)[C@@]12O`: 53.5%, 80.9% and 1660 nM.
Consider `COc1ccc(NC(=O)CCC(=O)O[C@H]2C=CC(=O)[C@]3(C)[C@H]4CC[C@]5(C)C([C@H](C)[C@H]6CC(C)=C(C)C(=O)O6)=C[C@H](OC(C)=O)[C@]5(O)[C@@H]4C[C@H]4O[C@]243)cc1`, for which the inhibition in assay [1] is below 50%. Also, the “inhibition (INH)” value in the assay with MDA-MB-231 [3] is 82.9%. In the assay with MDA-MB-231 [2], this compound came in with an IC50 of 1020 nM.
`CC(=O)O[C@H]1C=C([C@H](C)[C@H]2CC(C)=C(C)C(=O)O2)[C@@]2(C)CC[C@H]3[C@@H](C[C@H]4O[C@]45[C@@H](OC(=O)CCCC(=O)O)C=CC(=O)[C@]35C)[C@@]12O`: the inhibition in assay [1] is below 50%. The same compound came in with an IC50 in the assay on MDA-MB-231 [2] above 50000 nM.
`CC(=O)O[C@H]1C=C([C@H](C)[C@H]2CC(C)=C(C)C(=O)O2)[C@@]2(C)CC[C@H]3[C@@H](C[C@H]4O[C@]45[C@@H](OC(=O)/C=C/C(=O)Nc4ccc(N6CCOCC6)c(F)c4)C=CC(=O)[C@]35C)[C@@]12O`: the inhibition in assay [1] stood at 52.4%. The “inhibition (INH)” value in the assay with MDA-MB-231 [3] was determined as 90.8%. In the assay with MDA-MB-231 [2], this compound yielded an IC50 of 1380 nM.
The matching figures for `COc1ccc(NC(=O)CCC(=O)O[C@H]2C(Nc3ccc(OC)cc3)CC(=O)[C@]3(C)[C@H]4CC[C@]5(C)C([C@H](C)[C@H]6CC(C)=C(C)C(=O)O6)=C[C@H](OC(C)=O)[C@]5(O)[C@@H]4C[C@H]4O[C@@]423)cc1` (stereo partly specified): below 50%, 0% and above 50000 nM.
Take `CC(=O)O[C@H]1C=C([C@H](C)[C@H]2CC(C)=C(C)C(=O)O2)[C@@]2(C)CC[C@H]3[C@@H](C[C@H]4O[C@]45[C@@H](OC(=O)/C=C/C(=O)O)C=CC(=O)[C@]35C)[C@@]12O`: the inhibition in assay [1] was below 50%. The IC50 in the assay on MDA-MB-231 [2] was above 50000 nM.
With `CC(=O)O[C@H]1C=C([C@H](C)[C@H]2CC(C)=C(C)C(=O)O2)[C@@]2(C)CC[C@H]3[C@@H](C[C@H]4O[C@]45[C@@H](OC(=O)CCC(=O)Nc4nncs4)C=CC(=O)[C@]35C)[C@@]12O`, the inhibition in assay [1] was below 50%. Further, in the assay on MDA-MB-231 [3], the “inhibition (INH)” value stood at 77.5%. In the assay with MDA-MB-231 [2], this compound returned an IC50 of 8070 nM.
For the compound `COc1ccc(NC(=O)/C=C/C(=O)O[C@H]2C=CC(=O)[C@]3(C)[C@H]4CC[C@]5(C)C([C@H](C)[C@H]6CC(C)=C(C)C(=O)O6)=C[C@H](OC(C)=O)[C@]5(O)[C@@H]4C[C@H]4O[C@]243)cc1`, the inhibition in assay [1] worked out at 51.6%. Moreover, the “inhibition (INH)” value in the assay with MDA-MB-231 [3] turned out to be 94.1%. This compound yielded an IC50 in the assay with MDA-MB-231 [2] of 790 nM.
The compound `CC(=O)O[C@H]1C=C([C@H](C)[C@H]2CC(C)=C(C)C(=O)O2)[C@@]2(C)CC[C@H]3[C@@H](C[C@H]4O[C@]45[C@@H](OC(=O)/C=C/C(=O)Nc4ccc(F)cc4)C=CC(=O)[C@]35C)[C@@]12O` had an inhibition in assay [1] below 50%. Further, in the assay on MDA-MB-231 [3], the “inhibition (INH)” value was found to be 88.9%. Also, the IC50 in the assay with MDA-MB-231 [2] came to 1320 nM.
The matching figures for `CC(=O)O[C@H]1C=C([C@H](C)[C@H]2CC(C)=C(C)C(=O)O2)[C@@]2(C)CC[C@H]3[C@@H](C[C@H]4O[C@]45[C@@H](OC(=O)CCCC(=O)Nc4ccc(N(C)C)cc4)C=CC(=O)[C@]35C)[C@@]12O`: 51.8%, 92.6% and 1070 nM.
The matching figures for `CC(=O)O[C@H]1C=C([C@H](C)[C@H]2CC(C)=C(C)C(=O)O2)[C@@]2(C)CC[C@H]3[C@@H](C[C@H]4O[C@]45[C@@H](OC(=O)CCC(=O)Nc4nccs4)C=CC(=O)[C@]35C)[C@@]12O`: below 50%, 79.6% and 2060 nM.
Regarding `CC(=O)O[C@H]1C=C([C@H](C)[C@H]2CC(C)=C(C)C(=O)O2)[C@@]2(C)CC[C@H]3[C@@H](C[C@H]4O[C@]45[C@@H](OC(=O)CCCC(=O)Nc4nc6ccccc6s4)C=CC(=O)[C@]35C)[C@@]12O`, in assay [1], the inhibition is below 50%. In the assay on MDA-MB-231 [3], the “inhibition (INH)” value came to 94.1%. Moreover, in the assay with MDA-MB-231 [2], half-maximal inhibition (IC50) required 670 nM.
Consider `CC(=O)O[C@H]1C=C([C@H](C)[C@H]2CC(C)=C(C)C(=O)O2)[C@@]2(C)CC[C@H]3[C@@H](C[C@H]4O[C@]45[C@@H](OC(=O)CCC(=O)Nc4ccc(N(C)C)cc4)C=CC(=O)[C@]35C)[C@@]12O`, for which the inhibition in assay [1] was below 50%. Moreover, the “inhibition (INH)” value in the assay with MDA-MB-231 [3] came out at 83.3%. For the same compound, 1620 nM corresponded to half-maximal inhibition with MDA-MB-231 [2] (IC50).
Take `CC(=O)O[C@H]1C=C([C@H](C)[C@H]2CC(C)=C(C)C(=O)O2)[C@@]2(C)CC[C@H]3[C@@H](C[C@H]4O[C@]45[C@@H](OC(=O)CCCC(=O)Nc4nncs4)C=CC(=O)[C@]35C)[C@@]12O`: the inhibition in assay [1] is below 50%. Also, the “inhibition (INH)” value in the assay on MDA-MB-231 [3] amounted to 71.6%. This compound yielded an IC50 in the assay on MDA-MB-231 [2] of 2170 nM.
Regarding `COc1ccc(NC(=O)CCCC(=O)O[C@H]2C(Nc3ccc(OC)cc3)CC(=O)[C@]3(C)[C@H]4CC[C@]5(C)C([C@H](C)[C@H]6CC(C)=C(C)C(=O)O6)=C[C@H](OC(C)=O)[C@]5(O)[C@@H]4C[C@H]4O[C@@]423)cc1` (stereo partly specified), the inhibition in assay [1] is below 50%. For the same compound, the “inhibition (INH)” value with MDA-MB-231 [3] was determined as 0%. In addition, the IC50 in the assay with MDA-MB-231 [2] was above 50000 nM.
For `CC(=O)O[C@H]1C=C([C@H](C)[C@H]2CC(C)=C(C)C(=O)O2)[C@@]2(C)CC[C@H]3[C@@H](C[C@H]4O[C@]45[C@@H](OC(=O)/C=C/C(=O)Nc4nccs4)C=CC(=O)[C@]35C)[C@@]12O` the same measures were below 50%, 88.4% and 1830 nM.
